Our source for the Suppression and FIC values is ChEMBL document CHEMBL1135479, “Design, synthesis, and evaluation of new chemosensitizers in multi-drug-resistant Plasmodium falciparum” (2002).

The test system of test [1] is Plasmodium falciparum. Briefly: In vitro anti-MDR effect in chloroquine resistant TM91C235 cell lines at 50 ng/ml concentration in the presence of 10 ng/mL chloroquine. Format: functional. The procedure, abridged: (§1)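 Test agent was combined with chloroquine at 10 ng/mL. TM91C235 was cultured in erythrocytes at 0.2% parasitemia and 1% hematocrit, in folate- and PABA-free RPMI-1640, for 66 h at 37 °C under 5% CO2/5% O2/90% N2. 3H-hypoxanthine was added at 42 h, and cell suppression was taken from scintillation counts of harvested lysates.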

The subject of test [2] is Plasmodium falciparum. The experiment in a line: In vitro anti-MDR effect in chloroquine and mefloquine resistant TM91C235 cell lines at 5000 ng/ml concentration. Format: functional. The procedure, abridged: (§2)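 TM91C235 P. falciparum in erythrocytes at 0.2% parasitemia and 1% hematocrit, in folate- and PABA-free RPMI-1640 with 10% heat-inactivated human plasma or Albumax. Incubated 66 h at 37 °C under 5% CO2/5% O2/90% N2, with 3H-hypoxanthine added at 42 h. Cells lysed by freezing at -70 °C and harvested; inhibition of isotope incorporation read by scintillation counting.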

Test [3] has as its system Plasmodium falciparum. The experiment in a line: Fractional inhibitory concentration (FIC) (1:1 combination of compound and chloroquine) was tested in Plasmodium falciparum W2 clone. Format: functional. The procedure, abridged: (§3)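 Parasite growth read by [3H]hypoxanthine incorporation in erythrocytes at 0.2% parasitemia and 1% hematocrit. Medium: folate- and PABA-free RPMI-1640 with 10% heat-inactivated human plasma or Albumax. Cultures were kept at 37 °C under 5% CO2/5% O2/90% N2, with label added at 42 h and 66 h total incubation. Counts were taken after freeze-thaw harvest, IC50 came from nonlinear logistic fits, and FIC index was derived from isobologram.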

Test [4] relates to Plasmodium falciparum. The experiment in a line: In vitro anti-MDR effect in mefloquine resistant TM91C235 cell lines at 50 ng/ml concentration in the presence of 5 ng/mL mefloquine. Format: functional. The procedure, abridged: (§4)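 Mefloquine was held at 5 ng/mL, combined with test agent. Parasites (TM91C235) were in erythrocytes at 0.2% parasitemia and 1% hematocrit, in folate/PABA-free RPMI-1640 with human plasma or Albumax. Incubation was 66 h at 37 °C in 5% CO2/5% O2/90% N2, with 3H-hypoxanthine added for the last 24 h. Incorporation was counted after freeze-lysis and harvesting.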

Test [5] has as its system Plasmodium falciparum. The experiment in a line: In vitro anti-MDR effect in chloroquine and mefloquine resistant TM91C235 cell lines at 500 ng/ml concentration. In kind it is functional. The procedure, abridged: as §2
A short description of test [6]: Fractional inhibitory concentration (FIC) tested against Peruvian PC49 cells, isolate from South America. In kind it is functional, Plasmodium falciparum. The procedure, abridged:
as §3

Test [7] relates to Plasmodium falciparum. Briefly: In vitro anti-MDR effect in mefloquine resistant TM91C235 cell lines at 500 ng/ml concentration in the presence of 5 ng/mL mefloquine. In kind it is functional. The procedure, abridged:
as §4

The subject of test [8] is Plasmodium falciparum. Briefly: In vitro anti-MDR effect in mefloquine resistant TM91C235 cell lines at 5000 ng/ml concentration in the presence of 5 ng/mL mefloquine. Format: functional. The procedure, abridged:
as §4

Test [9] deals with Plasmodium falciparum. The experiment in a line: In vitro anti-MDR effect in chloroquine resistant TM91C235 cell lines at 500 ng/ml concentration in the presence of 10 ng/mL chloroquine. In kind it is functional. The procedure, abridged:
as §1

The subject of test [10] is Plasmodium falciparum. The experiment in a line: In vitro anti-MDR effect in chloroquine and mefloquine resistant TM91C235 cell lines at 50 ng/ml concentration. Format: functional. The procedure, abridged: as §2
Test [11] is described as follows: Fractional inhibitory concentration (FIC) tested against RCS cells, isolate from Brazil. In kind it is functional, Plasmodium falciparum. The procedure, abridged:
as §3

Test [12] has as its system Plasmodium falciparum. The experiment in a line: In vitro anti-MDR effect in chloroquine resistant TM91C235 cell lines at 5000 ng/ml concentration in the presence of 10 ng/mL chloroquine. Format: functional. The procedure, abridged: as §1
The test system of test [13] is Plasmodium falciparum. The experiment in a line: Fractional inhibitory concentration (FIC) tested against TM91C235 cells, isolate from South east Asia. Format: functional. The procedure, abridged: as §3

For the molecule `CCN(CC)CCCCN1c2ccccc2Sc2ccccc21`, the Suppression in the test on Plasmodium falciparum [1] was found to be 31%; in the test on Plasmodium falciparum [2], 100%; in the test on Plasmodium falciparum [4], 17%; in the test on Plasmodium falciparum [5], 38%; with Plasmodium falciparum [7] it was 30%; with Plasmodium falciparum [8], 100%. Further, the Suppression turned out to be 99% in the test on Plasmodium falciparum [9], 26% in the test with Plasmodium falciparum [10] and 100% in the test on Plasmodium falciparum [12]. Also, the FIC in the test with Plasmodium falciparum [3] is on record as 0.23; in test [6], 0.41; in [11], 0.41; with Plasmodium falciparum [13], 0.29.
